# Tests used:
# [1] = target: GABA A receptor alpha-2/beta-2/gamma-2 (Homo sapiens) (UniProt P47870+P18507+P47869); experiment: Maximal efficacy for GABA-evoked chloride currents mediated by human Gamma-aminobutyric acid GABA-A receptor alpha2-beta2-gamma2L expressed in Xenopus oocytes; type: cell-based; details: Oocyte
# Procedure, shortened: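 Human α2β2γ2L cDNAs, 1.5 ng total in 30 nL at a 1:1:1 ratio, injected into the animal pole of oocytes. Oocytes held at 15 °C in supplemented modified Barth's solution, pH 7.5. Compounds were applied for 60 s together with GABA at EC10 (10% of the 10 mM GABA maximum), final DMSO ≤0.1%. Readout was % potentiation of Cl- current from concentration-response curves.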
# [2] = target: T1, GABA A receptor alpha-2/beta-2/gamma-2 (Homo sapiens, UniProt P18507+P47869+P47870); experiment: Effective concentration against GABA-evoked chloride currents mediated by human Gamma-aminobutyric acid GABA-A receptor alpha2-beta2-gamma2L expressed in Xenopus oocytes; type: cell-based, Oocyte
# T1 sequence (P47870 whole entry): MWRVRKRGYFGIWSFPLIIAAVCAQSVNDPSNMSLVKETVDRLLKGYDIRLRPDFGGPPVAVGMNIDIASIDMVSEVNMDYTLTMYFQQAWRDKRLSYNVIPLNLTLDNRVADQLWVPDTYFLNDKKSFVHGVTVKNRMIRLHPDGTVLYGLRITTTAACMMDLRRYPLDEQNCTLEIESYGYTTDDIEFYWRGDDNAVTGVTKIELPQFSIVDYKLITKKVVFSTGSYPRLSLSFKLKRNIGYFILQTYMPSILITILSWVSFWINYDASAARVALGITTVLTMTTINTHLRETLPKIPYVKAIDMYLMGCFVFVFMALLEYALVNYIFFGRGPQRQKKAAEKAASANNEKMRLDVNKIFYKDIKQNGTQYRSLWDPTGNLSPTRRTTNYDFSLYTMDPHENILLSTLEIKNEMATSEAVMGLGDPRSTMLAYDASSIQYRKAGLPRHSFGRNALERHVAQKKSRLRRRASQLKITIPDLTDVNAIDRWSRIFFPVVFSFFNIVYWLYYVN
# T1 sequence (P18507 whole entry): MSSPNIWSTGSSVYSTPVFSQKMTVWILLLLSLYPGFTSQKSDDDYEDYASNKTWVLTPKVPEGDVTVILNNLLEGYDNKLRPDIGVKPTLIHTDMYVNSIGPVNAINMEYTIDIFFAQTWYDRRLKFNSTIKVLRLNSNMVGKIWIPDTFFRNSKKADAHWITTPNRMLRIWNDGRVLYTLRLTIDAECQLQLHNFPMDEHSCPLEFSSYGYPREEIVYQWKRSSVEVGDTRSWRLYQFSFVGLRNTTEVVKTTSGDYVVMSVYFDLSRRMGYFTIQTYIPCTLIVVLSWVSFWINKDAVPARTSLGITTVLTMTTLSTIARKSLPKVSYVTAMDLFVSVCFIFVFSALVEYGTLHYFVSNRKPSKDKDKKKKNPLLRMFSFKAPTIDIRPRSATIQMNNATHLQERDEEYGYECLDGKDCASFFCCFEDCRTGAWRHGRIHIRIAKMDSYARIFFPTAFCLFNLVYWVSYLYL
# T1 sequence (P47869 whole entry): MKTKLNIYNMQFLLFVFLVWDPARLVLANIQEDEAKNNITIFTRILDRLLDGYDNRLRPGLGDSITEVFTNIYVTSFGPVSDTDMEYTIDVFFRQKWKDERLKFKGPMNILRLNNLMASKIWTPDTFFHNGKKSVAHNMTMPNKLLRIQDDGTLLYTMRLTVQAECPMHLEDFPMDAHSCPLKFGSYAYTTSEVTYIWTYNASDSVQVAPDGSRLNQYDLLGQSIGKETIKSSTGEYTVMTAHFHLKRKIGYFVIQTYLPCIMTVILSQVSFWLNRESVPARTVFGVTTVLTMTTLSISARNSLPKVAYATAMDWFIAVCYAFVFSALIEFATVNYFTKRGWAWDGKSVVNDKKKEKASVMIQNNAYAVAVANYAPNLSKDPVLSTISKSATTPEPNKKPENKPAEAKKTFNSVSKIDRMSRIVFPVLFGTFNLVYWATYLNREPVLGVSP
# Procedure, shortened: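 Human α2β2γ2L cDNAs, 1.5 ng total in 30 nL at a 1:1:1 ratio, injected into the animal pole of oocytes. Oocytes held at 15 °C in supplemented modified Barth's solution, pH 7.5. Readout was % potentiation of Cl- current from concentration-response curves.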
# [3] = Effective concentration required for reversible loss of righting reflex in Xenopus laevis tadpoles; type: functional, Tadpole
SMILES,Maximal efficacy [1],EC50 [2],EC50 [3]
CC(=O)[C@H]1CC[C@H]2[C@@H]3CC[C@H]4C[C@H](O)CC[C@]4(C)[C@H]3C(=O)C[C@]12C,322%,,
CCOC(=O)c1cn(-c2ccccc2)c(-c2ccc(Cl)cc2)n1,458%,4.2 µM,
CCOC(=O)c1cn(-c2ccc(F)cc2)c(-c2ccc(F)cc2)n1,569%,3.1 µM,
O=C(O)c1cn(-c2ccc(Cl)cc2Cl)c(-c2ccc(Cl)cc2)n1,256%,8.7 µM,
CCOC(=O)c1cn(-c2cccc(Cl)c2)c(-c2ccccc2)n1,350%,3 µM,
c1ccc(-c2nccn2-c2ccccc2)cc1,-5.3%,,
O=C(OCCN1CCCCC1)c1cn(-c2ccc(Cl)cc2Cl)c(-c2ccc(Br)cc2)n1,-14%,,
CCOC(=O)c1cn(-c2ccc(Cl)cc2Cl)c(-c2ccc(N)cc2)n1,406%,4.3 µM,
CCOC(=O)c1cn(-c2ccc(Cl)cc2Cl)c(-c2ccc(C)cc2)n1,568%,1 µM,
CCOC(=O)c1cn(-c2ccc(Cl)cc2Cl)c(-c2ccc(Br)cc2)n1,388%,0.19 µM,
CCOC(=O)c1cn(-c2ccc(Cl)cc2Cl)c(-c2ccc(I)cc2)n1,180%,0.45 µM,
CCOC(=O)c1cn(-c2ccccc2)c(-c2ccccc2)n1,638%,6.4 µM,
CCOC(=O)c1cn(-c2ccc(Cl)cc2Cl)c(-c2ccccc2)n1,508%,1.8 µM,
CN1CCN(C(=O)c2cn(-c3ccc(Cl)cc3Cl)c(-c3ccc(Cl)cc3)n2)CC1,58.2%,1.3 µM,
CCOC(=O)c1cn(-c2ccc(Cl)c(Cl)c2)c(-c2ccc(Cl)cc2)n1,521%,2.3 µM,
CCN(CC)C(=O)c1cn(-c2ccc(Cl)cc2Cl)c(-c2ccc(Cl)cc2)n1,32.4%,4.4 µM,
CCOC(=O)c1cn(-c2ccc(Cl)cc2Cl)c(-c2ccc([N+](=O)[O-])cc2)n1,413%,2.4 µM,
CCOC(=O)c1cn(-c2ccc(Cl)cc2Cl)c(-c2ccc(Cl)cc2)n1,390%,0.6 µM,1.2 µM
CCOC(=O)c1cn(-c2ccc(Cl)cc2Cl)c(-c2ccc(NC(C)=O)cc2)n1,209%,19 µM,
CCCOC(=O)c1cn(-c2ccc(Cl)cc2Cl)c(-c2ccc(Br)cc2)n1,537%,1.7 µM,
COC(=O)c1cn(-c2ccc(Cl)cc2Cl)c(-c2ccc(Br)cc2)n1,258%,3.4 µM,
CCOC(=O)c1cn(-c2ccc(Cl)cc2)c(-c2ccc(Cl)cc2)n1,302%,1.5 µM,
CC(C)c1cccc(C(C)C)c1O [PROPOFOL],461%,11.2 µM,1.9 µM
Cc1cn(-c2ccccc2)c(-c2ccccc2)n1,-25%,,
CCOC(=O)c1cncn1[C@H](C)c1ccccc1 [ETOMIDATE],501%,,2.3 µM
CCOC(=O)c1cn(-c2ccccc2)c(-c2ccc(OC)cc2)n1,369%,9.1 µM,
CCOC(=O)c1cn(-c2ccc(Cl)cc2Cl)c(-c2ccc(OC)cc2)n1,362%,1.9 µM,
CCOC(=O)c1cn(-c2ccccc2)c(-c2ccc(C)cc2)n1,625%,4.1 µM,
CCCC(C)C1(CC)C(=O)NC(=O)NC1=O (stereo unspecified) [PENTOBARBITAL],214%,50 µM,

# Reference: ChEMBL document CHEMBL1145214, “Synthesis, structure-activity relationships at the GABA(A) receptor in rat brain, and differential electrophysiological profile at the recombinant human GABA(A) receptor of a series of substituted 1,2-diphenylimidazoles” (J Med Chem, 2005)
